Experimental data from ChEMBL document CHEMBL1138522, “A novel small-molecule inhibitor of the avian influenza H5N1 virus determined through computational screening against the neuraminidase” (J Med Chem, 2009).
Calls of active or inactive are those of the source. No cut-off for these calls is given here. Residues, ends and D or L forms follow the SMILES beside them. *: point of attachment. Cbz = O=C(OCc1ccccc1)*

Experiments:
[1] = tested on: MDCK; test: Cytotoxicity against MDCK cells after 48 hrs by MTT assay; type: cell-based, Canis lupus familiaris; conditions: dog
Procedure, shortened: (§1)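 Primary human blood macrophages or MDCK cells were incubated 48 h with DMSO-dissolved compound; viability by MTT assay. DMSO-treated cells served as solvent controls.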

[2] = tested on: Influenza A virus; test: Antiviral activity against influenza A virus H1N1 A/HK/54/98 in MDCK cells assessed as inhibition of viral replication after 48 hrs by hemagglutinination assay; type: functional, organism-based
Procedure, shortened: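 H1N1 A/HK/54/98 infected MDCK cells at moi 2 for 30 min, then washed once with PBS. Cells were refed with serum-free medium containing TPCK-trypsin plus compound. Supernatant was collected 48 h post-infection and viral titre was read by hemagglutination assay.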

[3] = Cytotoxicity against primary human blood macrophages after 48 hrs by MTT assay; type: cell-based; conditions: macrophage; procedure, shortened: as §1
[4] = tested on: Influenza A virus; test: Antiviral activity against Influenza A virus (A/Viet Nam/1203/2004(H5N1)) in MDCK cells assessed as inhibition of viral replication after 48 hrs by hemagglutinination assay; type: functional, organism-based
[5] = tested on: Influenza A virus; test: Antiviral activity against influenza A virus H1N1 A/HK/54/98 in MDCK cells assessed as inhibition of viral replication at 100 uM after 18 hrs by transmission electron microscopy; type: functional, organism-based
Procedure, shortened: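 MDCK cells were infected with H1N1 at moi 2, then treated with compound at 100 µM, with DMSO controls. At 18 h post-infection, cells were fixed in 2.5% glutaraldehyde in 0.1 M cacodylate (pH 7.4), post-fixed in 1% osmium tetroxide, and embedded in epoxy. 100 nm sections were examined by TEM for surface virions.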

[6] = tested on: Influenza A virus; test: Antiviral activity against Influenza A virus (A/Viet Nam/1203/2004(H5N1)) in MDCK cells assessed as inhibition of viral replication at 100 uM after 18 hrs by transmission electron microscopy; type: functional, organism-based
[7] = molecular target: Neuraminidase (Influenza A virus) (UniProt B4URF0); test: Inhibition of influenza A virus H1N1 neuraminidase catalytic activity at 100 uM
Procedure, shortened: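 Chemiluminescent NA-Star kit using H1N1 virus (TCID50 2 × 10^7/mL, diluted 5-fold) as enzyme source. Virus was preincubated with compound, in triplicate, 20 min at 37 °C. 1:1000-diluted substrate was then added for 30 min at room temperature, followed by accelerator and an immediate luminescence read.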

[8] = tested on: Mus musculus; test: Toxicity in mouse assessed as survival up to 400 mg/kg; type: organism-based; set-up: dose 400 mg/kg; conditions: in vivo
[9] = tested on: Influenza A virus; test: Antiviral activity against Influenza A virus (A/Viet Nam/1203/2004(H5N1)) in MDCK cells assessed as inhibition of virus-induced cytopathic effect after 48 hrs by crystal violet staining; type: functional, organism-based
[10] = tested on: Influenza A virus; test: Antiviral activity against influenza A virus H1N1 A/HK/54/98 in MDCK cells assessed as inhibition of virus-induced cytopathic effect after 48 hrs by crystal violet staining; type: functional, organism-based
Procedure, shortened: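 H1N1 A/HK/54/98 infected MDCK cells at moi 2, with compound over a range of concentrations; supernatant taken at 48 h. Serial 2-fold dilutions were adsorbed 1 h onto MDCK cells (2 × 10^4/well), then incubated 4 days in MEM with 1 µg/mL TPCK-trypsin. CPE was read by formaldehyde fixation and crystal violet staining; TCID50 by Reed-Muench. Three independent experiments.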

| Compound | Activity [1] [µM] | Activity [2] | Activity [3] [µM] | Activity [4] | Activity [5] | Activity [6] | Activity [7] | Activity [8] | Activity [9] | Activity [10] |
| --- | --- | --- | --- | --- | --- | --- | --- | --- | --- | --- |
| C/C(=C\C(=O)N1c2ccccc2CC1c1c[nH]c2ccccc12)C(=O)O (centres undefined) | 1.2 | inactive | 1 | inactive | – | – | – | – | – | – |
| C[C@H](NC(=O)OCc1ccccc1)C(=O)N[C@@H](Cc1c[nH]c2ccccc12)C(=O)O (Cbz-Ala-Trp-OH) | – | inactive | 0.9 | inactive | – | – | – | – | – | – |
| O=C(O)CCCCCNC(=O)OCc1ccccc1 | 1.5 | inactive | 0.9 | inactive | – | – | – | – | – | – |
| Cc1ccccc1OC(=O)Nc1ccc(C(=O)O)c(O)c1 | 1.7 | inactive | 0.9 | inactive | – | – | – | – | – | – |
| CC[C@H](C)[C@H](NC(=O)[C@H](C)NC(=O)OCc1ccccc1)C(=O)O (Cbz-Ala-Ile-OH) | – | inactive | 1 | inactive | – | – | – | – | – | – |
| O=C(O)CCC(=O)NCC1CCCC(CNC(=O)CCC(=O)O)C1 (centres undefined) | 1.3 | inactive | 0.9 | inactive | – | – | – | – | – | – |
| O=C(O[C@H](C(=O)O)[C@H](OC(=O)c1ccccc1)C(=O)O)c1ccccc1 | 0.7 | inactive | 1.1 | inactive | – | – | – | – | – | – |
| O=C(O)CCC(=O)CCC(=O)c1ccc2ccccc2c1 | 1 | inactive | 1.1 | inactive | – | – | – | – | – | – |
| Nc1nc(=O)c2cc(CSc3ccc(C(=O)NC(CCC(=O)O)C(=O)O)cc3)ccc2[nH]1 (centres undefined) | – | inactive | – | inactive | – | – | – | – | – | – |
| Cc1nc(Nc2ccccc2)sc1C(=O)CC(=O)C(=O)NC1C2CC3CC(C2)CC1C3 (centres undefined) | 1.5 | inactive | 1.1 | inactive | – | – | – | – | – | – |
| CCOC(=O)CNC(=O)CCC(NS(=O)(=O)c1ccc(C)cc1)C(=O)O (centres undefined) | – | inactive | 0.8 | inactive | – | – | – | – | – | – |
| O=C(Nc1ccn(C2CCC(COC(c3ccccc3)(c3ccccc3)c3ccccc3)O2)c(=O)n1)c1ccccc1 (centres undefined) | – | inactive | 0.8 | inactive | – | – | – | – | – | – |
| CCOC(=O)C1=C[C@@H](OC(CC)CC)[C@H](NC(C)=O)[C@@H](N)C1 | – | Active | – | Active | Active | Active | – | – | – | – |
| Nc1nc(O)c2cc(CSc3ccc(C(=O)NC(CCC(=O)O)C(=O)O)cc3)ccc2n1 (centres undefined) | 1.1 | – | 1.1 | – | – | – | – | – | – | – |
| Nc1nc(=O)c2cc(NCc3ccc(C(=O)NC(CCC(=O)O)C(=O)O)cc3)ccc2[nH]1 (centres undefined) | 1.2 | inactive | 0.9 | inactive | – | – | – | – | – | – |
| O=C(O)c1ccccc1C(=O)Nc1cc2c(cc1Br)-c1ccccc1C2=O | 1.1 | inactive | 10 | inactive | – | – | – | – | – | – |
| Cc1nc(N)nc(O)c1CCCNc1ccc(/C=C/C(=O)CCl)cc1 | 2.2 | Active | 1.1 | Active | Active | Active | Active | Non-toxic | Dose-dependent effect | Dose-dependent effect |
| CNC(=N)Nc1ccc(C(=O)O)cc1.O=S(=O)(O)O | – | inactive | 0.7 | inactive | – | – | – | – | – | – |
| Cc1cccc(OC(=O)Nc2ccc(C(=O)O)c(O)c2)c1 | 2.3 | inactive | 1 | inactive | – | – | – | – | – | – |
| O=C(/C=C/c1ccc(O)c(O)c1)NCC(=O)NC(Cc1ccccc1)C(=O)O (centres undefined) | 2.2 | inactive | 1.1 | inactive | – | – | – | – | – | – |
| CCOC(=O)C(O)C(=O)OCc1ccc2ccccc2n1 (centres undefined) | 1.4 | inactive | 1 | inactive | – | – | – | – | – | – |
| O=C(O)C(Cc1ccc(O)cc1)c1ccc(C(Cc2ccc(O)cc2)C(=O)O)cc1 (centres undefined) | – | inactive | 0.1 | inactive | – | – | – | – | – | – |
